Data: ChEMBL document CHEMBL5338714, “Design, synthesis and biological evaluation of biphenyl-benzamides as potent FtsZ inhibitors” (Eur J Med Chem, 2022)
≈ marks a conversion by molar mass, not a printed value.

Key:
Format in all cases: functional
[1] = test system: Bacillus subtilis; experiment: Antibacterial activity against Bacillus subtilis ATCC9372 assessed as bacterial growth inhibition incubated for 18 hrs by CLSI based broth microdilution method
How it was run: (§1)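 CLSI broth microdilution. Log-phase bacteria in Mueller Hinton broth added to 2-fold serial dilutions spanning 128 to 0.25 or 2 to 0.004 µg/mL. Incubated aerobically for 18 h at 37 °C, then OD600 read. MIC is the lowest concentration giving ≥90% growth inhibition; three independent assays.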

[2] = test system: Staphylococcus aureus; experiment: Antibacterial activity against Staphylococcus aureus ATCC29213 assessed as bacterial growth inhibition incubated for 18 hrs by CLSI based broth microdilution method; how it was run: as §1
[3] = test system: Staphylococcus aureus; experiment: Antibacterial activity against Staphylococcus aureus ATCC25923 assessed as bacterial growth inhibition incubated for 18 hrs by CLSI based broth microdilution method; how it was run: as §1
[4] = test system: Bacillus subtilis; experiment: Antibacterial activity against Bacillus subtilis MG27 assessed as bacterial growth inhibition incubated for 18 hrs by CLSI based broth microdilution method; how it was run: as §1
[5] = test system: Bacillus subtilis; experiment: Antibacterial activity against Bacillus subtilis 618 assessed as bacterial growth inhibition incubated for 18 hrs by CLSI based broth microdilution method; how it was run: as §1
[6] = test system: Bacillus subtilis; experiment: Antibacterial activity against Bacillus subtilis BS01 assessed as bacterial growth inhibition incubated for 18 hrs by CLSI based broth microdilution method; how it was run: as §1
[7] = test system: Klebsiella pneumoniae; experiment: Antibacterial activity against Klebsiella pneumoniae 14578 assessed as bacterial growth inhibition incubated for 18 hrs by CLSI based broth microdilution method
How it was run: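 Broth microdilution to CLSI guidelines. Log-phase bacteria grown in Mueller Hinton broth, diluted, then exposed to 2-fold serial dilutions of compound (128 to 0.25 µg/mL or 2 to 0.004 µg/mL). Incubated aerobically 18 h at 37 °C. Growth read as OD600. MIC = lowest concentration giving ≥90% growth inhibition. Three independent assays.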

[8] = test system: Staphylococcus aureus; experiment: Bactericidal activity against Staphylococcus aureus ATCC25923 incubated for 24 hrs by broth microdilution method
How it was run: (§2)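 MBC from the broth microdilution plates (MHB, 2-fold dilutions). After 24 h, 5 µL aliquots from clear wells were plated on LB agar and incubated aerobically 24 h at 37 °C, then colonies counted. MBC = lowest concentration with no colonies.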

[9] = test system: Bacillus subtilis; experiment: Bactericidal activity against Bacillus subtilis ATCC9372 incubated for 24 hrs by broth microdilution method; how it was run: as §2

Compound | MIC [1] [µg/mL] | MIC [2] [µg/mL] | MIC [3] [µg/mL] | MIC [4] [µg/mL] | MIC [5] [µg/mL] | MIC [6] [µg/mL] | MIC [7] [µg/mL] | MBC [8] [µg/mL] | MBC [9] [µg/mL]
NC(=O)c1c(F)ccc(OCc2cccc(-c3ccc(Cl)cc3C(F)(F)F)c2)c1F | 0.125 (≈ 0.283 µM) | 0.5 (≈ 1.13 µM) | 0.5 (≈ 1.13 µM) | – | – | – | – | – | –
NC(=O)c1c(F)ccc(OCc2cccc(-c3ccc(C(F)(F)F)cc3Cl)c2)c1F | 0.031 (≈ 0.0702 µM) | 0.25 (≈ 0.566 µM) | 0.25 (≈ 0.566 µM) | 0.063 (≈ 0.143 µM) | 0.063 (≈ 0.143 µM) | 0.031 (≈ 0.0702 µM) | – | – | –
NC(=O)c1c(F)ccc(OCc2cc(Cl)cc(-c3ccc(C(F)(F)F)cc3)c2)c1F | 1 (≈ 2.26 µM) | > 128 | > 128 | – | – | – | – | – | –
CCCCCc1ccc(-c2cccc(COc3ccc(F)c(C(N)=O)c3F)c2)cc1 | 0.125 (≈ 0.305 µM) | > 128 | > 128 | – | – | – | – | – | –
Cc1cccc(-c2cccc(COc3ccc(F)c(C(N)=O)c3F)c2)c1 | 32 (≈ 90.6 µM) | > 128 | > 128 | – | – | – | – | – | –
CCCCc1ccc(-c2cccc(COc3ccc(F)c(C(N)=O)c3F)c2)cc1 | 0.125 (≈ 0.316 µM) | 1 (≈ 2.53 µM) | 0.5 (≈ 1.26 µM) | – | – | – | – | – | –
CCCc1ccc(-c2cccc(COc3ccc(F)c(C(N)=O)c3F)c2)cc1 | 0.125 (≈ 0.328 µM) | 1 (≈ 2.62 µM) | 1 (≈ 2.62 µM) | – | – | – | – | – | –
NC(=O)c1c(F)ccc(OCc2cccc(-c3ccc(F)cc3)c2)c1F | 0.125 (≈ 0.35 µM) | 2 (≈ 5.6 µM) | 1 (≈ 2.8 µM) | – | – | – | – | – | –
NC(=O)c1cc(C(F)(F)F)ccc1-c1cccc(COc2ccc(F)c(C(N)=O)c2F)c1 | > 128 | > 128 | > 128 | – | – | – | – | – | –
CN[C@H](CC(C)C)C(=O)N[C@H]1C(=O)N[C@@H](CC(N)=O)C(=O)N[C@H]2C(=O)N[C@H]3C(=O)N[C@H](C(=O)N[C@H](C(=O)O)c4cc(O)cc(O)c4-c4cc3ccc4O)[C@H](O)c3ccc(c(Cl)c3)Oc3cc2cc(c3O[C@@H]2O[C@H](CO)[C@@H](O)[C@H](O)[C@H]2O[C@H]2C[C@](C)(N)[C@H](O)[C@H](C)O2)Oc2ccc(cc2Cl)[C@H]1O [VANCOMYCIN] | 1 (≈ 0.69 µM) | – | – | – | – | – | > 128 | 0.5 (≈ 0.345 µM) | 1 (≈ 0.69 µM)
NC(=O)c1c(F)ccc(OC(CO)c2cccc(-c3ccc(C(F)(F)F)cc3)c2)c1F (stereo not drawn) | 0.5 (≈ 1.14 µM) | 8 (≈ 18.3 µM) | 4 (≈ 9.15 µM) | – | – | – | – | – | –
NC(=O)c1c(F)ccc(OCc2cccc(-c3ccc(C(F)(F)F)cc3C(F)(F)F)c2)c1F | 0.125 (≈ 0.263 µM) | 0.5 (≈ 1.05 µM) | 0.5 (≈ 1.05 µM) | – | – | – | – | – | –
Cc1ccccc1-c1cccc(COc2ccc(F)c(C(N)=O)c2F)c1 | 0.25 (≈ 0.707 µM) | 1 (≈ 2.83 µM) | 1 (≈ 2.83 µM) | – | – | – | – | – | –
NC(=O)c1c(F)ccc(OCc2cccc(-c3ccc(C(F)(F)F)cc3F)c2)c1F | 0.063 (≈ 0.148 µM) | 1 (≈ 2.35 µM) | 1 (≈ 2.35 µM) | – | – | – | – | – | –
NC(=O)c1c(F)ccc(OCc2cccc(-c3ccc(Cl)cc3F)c2)c1F | 0.016 (≈ 0.0408 µM) | 0.5 (≈ 1.28 µM) | 0.5 (≈ 1.28 µM) | 0.031 (≈ 0.0791 µM) | 0.016 (≈ 0.0408 µM) | 0.016 (≈ 0.0408 µM) | – | – | –
CC(C)c1ccc(-c2cccc(COc3ccc(F)c(C(N)=O)c3F)c2)cc1 | 0.5 (≈ 1.31 µM) | > 128 | > 128 | – | – | – | – | – | –
NC(=O)c1c(F)ccc(OCc2cccc(-c3ccc(C(F)(F)F)cc3)c2)c1F | 0.125 (≈ 0.307 µM) | 2 (≈ 4.91 µM) | 1 (≈ 2.45 µM) | – | – | – | – | – | –
